Source: PubChem BioAssay
PKD1 kinase inh: inhibitors of human PKD1 kinase; AID 797; Q15139; 200,000 tested, 0.056% active; inhibition, % (no concentration beside the values); PKD1 kinase fluorescence polarization assay
Target sequence (Q15139 whole entry, looked up): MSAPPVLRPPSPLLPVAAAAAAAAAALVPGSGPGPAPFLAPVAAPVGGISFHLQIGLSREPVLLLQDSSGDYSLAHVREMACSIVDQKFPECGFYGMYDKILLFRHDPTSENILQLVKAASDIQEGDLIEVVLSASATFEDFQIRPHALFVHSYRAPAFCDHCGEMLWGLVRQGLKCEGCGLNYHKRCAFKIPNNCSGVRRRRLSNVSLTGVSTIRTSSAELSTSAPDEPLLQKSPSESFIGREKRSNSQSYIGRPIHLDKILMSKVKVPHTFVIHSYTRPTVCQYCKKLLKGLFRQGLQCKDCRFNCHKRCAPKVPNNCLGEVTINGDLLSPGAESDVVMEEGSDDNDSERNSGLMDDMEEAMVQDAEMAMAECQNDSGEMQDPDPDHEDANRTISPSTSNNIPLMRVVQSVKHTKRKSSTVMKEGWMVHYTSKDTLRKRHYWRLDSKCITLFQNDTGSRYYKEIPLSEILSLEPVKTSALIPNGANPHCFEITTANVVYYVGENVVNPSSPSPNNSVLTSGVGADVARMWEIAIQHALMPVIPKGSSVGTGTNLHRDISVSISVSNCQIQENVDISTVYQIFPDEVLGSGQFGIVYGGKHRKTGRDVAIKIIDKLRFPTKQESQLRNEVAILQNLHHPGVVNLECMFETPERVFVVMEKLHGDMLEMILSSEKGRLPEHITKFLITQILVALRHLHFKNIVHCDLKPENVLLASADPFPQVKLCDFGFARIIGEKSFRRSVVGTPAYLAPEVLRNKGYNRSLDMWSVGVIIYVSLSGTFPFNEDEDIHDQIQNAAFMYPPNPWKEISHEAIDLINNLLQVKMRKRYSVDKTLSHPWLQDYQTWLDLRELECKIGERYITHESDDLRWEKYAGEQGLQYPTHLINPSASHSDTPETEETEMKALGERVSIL
Rad51 HR inh: Rad51 (human) homologous recombination inhibition | Q06609 | hRad51 DNA strand exchange, fluorescence dequenching | inhibition, % at 10 µM | 200,000 tested, 0.085% active | AID 1385;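 active = inhibition above 40% at the single screening dose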;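 also: 0% = DMSO control wells and 100% = blanks with heterologous ssDNA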
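Assay system: Human Rad51 nucleoprotein filaments preassembled on unlabelled ssDNA | Reagent: Donor/quencher-labelled 47-bp dsDNA substrate | Doses: One concentration, 10 µM final | Times: 37 °C 15-min filament assembly, 30-min compound preincubation, 15-min exchange | Technique: Fluorescein emission 520 nm, excitation 485 nm | Benchmarks: Plate control and blank wells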
CHOP inhibitor: inhibitors of CHOP induction in ER stress response | CHO-K1 CHOP-promoter luciferase, tunicamycin-induced, 15-18 h | inhibition, % at 10 µM | 220,000 tested, 3.8% active;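 active = compounds that reduced the stress-induced luciferase reporter signal by more than about 70% of percent inhibition, limit read from the data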;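 also: 0% = tunicamycin plus vehicle and 100% = wells without tunicamycin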
Wee1 stabilizer: human Wee1 degradation inhibition, primary screen; HeLa Luc-Wee1K328M stability, luciferase luminescence; 100% = proteasome inhibitor MG132 effect; P30291; 220,000 tested, 1.2% active; reporter increase, % at 5 µM;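 active = activation above the mean of all tested compounds plus 3 SD, set per screening run, cut at about 8.8% in these data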;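 also: cells exposed to compound for 20 h before luminescence read; 0% = DMSO alone and 100% = MG132 at 30 µM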
Arbovirus anti: blocks arbovirus infection; 200,000 tested, 0.37% active; arbovirus infection cell-based antiviral screen; inhibition, % at 10 µM; in the data active = inhibition above about 30%
L major viab: Leishmania major promastigote growth inhibition; Leishmania major promastigotes, resazurin fluorescence viability; inhibition, % at 10 µM; 200,000 tested, 9% active; AID 1063;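 also: promastigotes grown with compound for 44 hours at 28 °C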
* marks the source's active call; other numbers are inactive results; nt = no result given. Most compounds without a hit are left out; they make up all but 12% or so of the library. Rule as the data show it, unless noted: active = inhibition above about 50%; inactive = the rest.

SMILES	PKD1 kinase inh	Rad51 HR inh	CHOP inhibitor	Wee1 stabilizer	Arbovirus anti	L major viab
O=C(O)CC(NC(=O)c1ccccc1NC(=O)c1ccccc1)C(=O)O (stereo unspecified)	8.0	4.3	22.2	0.4	14.9	-5.0
CCCCCOCC1CC(C/C(C)=N/Nc2nc(-c3ccccc3)cs2)C(=O)O1 (stereo unspecified)	-0.7	62.3*	-3.5	-0.5	6.9	1.1
Cc1ccccc1C(=O)c1cccn1CC(=O)NCCCN1CCc2ccccc2C1	-2.9	-6.0	19.5	7.6	11.0	18.5
CCCCn1c(NC(=O)c2ccccc2)c(C#N)c2nc3ccccc3nc21	2.2	nt	-9.9	1.9	-8.3	97.3*
O=C(CNS(=O)(=O)c1ccc(Br)s1)N1CCC(N2CCCCC2)CC1	-9.4	3.7	20.6	-1.5	-0.7	78.3*
Cc1ccc(C(=O)COC(=O)c2cccc(NC(=O)c3ccc([N+](=O)[O-])cc3[N+](=O)[O-])c2)cc1	-5.8	7.9	8.4	-1.8	-24.7	91.6*
CCSc1ncc(/C=N/Nc2ccc(Cl)cc2)n1C	2.2	7.3	37.5	0.2	-28.2	78.3*
Cc1cccc2cc(CNCC3CCCO3)c(Cl)nc12 (stereo unspecified)	-1.2	3.8	-12.2	-3.1	6.2	7.9
CN1c2ccccc2C(C)(C)C12CC(c1cccc(S(=O)(=O)N3CCCC3)c1)=NO2 (stereo unspecified)	1.2	-9.7	21.2	-1.8	10.2	72.6*
O=C(CSc1nnc(COc2ccc(Cl)cc2)o1)N1CCOCC1	-4.5	-0.4	-2.2	2.1	3.2	-1.0
Cc1[nH]c(=O)c(C(=O)/C=C/c2ccccc2F)c2c1CCCC2	0.4	nt	-20.9	-0.6	-29.1	100.3*
COc1ccc2[nH]c(=O)c(CN(C(=O)NC3CCCCC3)C3CCCCC3)cc2c1	-1.8	-5.0	38.4	-1.6	-21.1	99.7*
CCC(NC(=O)c1ccccc1NC(=O)c1ccccc1)C(=O)O (stereo unspecified)	0.4	-1.2	-5.9	-2.2	-3.8	64.6*
CCn1nc(C)cc1C(=O)n1nc(C)c(Sc2ncccn2)c1C	nt	8.3	28.3	-0.4	nt	nt
O=C(Cn1cnc2c(cnn2-c2ccc(Cl)cc2)c1=O)N1CCN(c2ccccc2)CC1	5.5	6.9	91.3*	1.4	-5.8	-4.7
COc1cccc(/C=N/NC(=O)NC2CCCCC2)c1O	nt	3.3	-19.6	10.2*	nt	nt
Cc1nc(NCCc2ccccc2)c2oc3ccccc3c2n1	-1.2	-3.5	75.9*	0.0	-0.1	90.0*
CCOC(=O)C1CCCN(C(=O)c2cnn3c(C(F)(F)F)cc(-c4ccccc4)nc23)C1 (stereo unspecified)	-2.3	1.2	25.1	-0.8	1.2	51.9*
O=c1[nH]c2ccccc2n1CCCSc1cnc2ccccc2n1	0.6	-8.7	77.8*	-0.8	12.8	7.9
O=C(Nc1ccc(CN2CCOCC2)cc1)c1ccc(-c2cc(Cl)ccc2Cl)o1	3.3	-6.2	67.5	1.2	-7.8	98.6*
CCCOC1CCCN(C(=O)CCc2nnc(CCCCc3ccccc3)o2)C1 (stereo unspecified)	-4.4	-6.7	5.8	-1.4	-2.1	-3.1
c1ccc(-c2cc(N3CCCCC3)nc(-c3ccccc3)n2)cc1	6.3	6.9	31.4	4.4	0.8	37.7
Cc1ccc(OCC(=O)N2CCCCCC2)c(C)c1	-4.0	4.2	-12.0	-0.3	-3.7	1.9
Cc1ccc(N=CC2=C(O)CC(c3cccc(Cl)c3)CC2=O)cc1 (stereo unspecified)	3.9	nt	29.0	4.0	1.8	-6.7
C=C1SC(=Nc2c(C)cc(C)cc2C)N(C(=O)c2sc3ccccc3c2Cl)C12CCCCC2	nt	-15.9	9.8	2.1	nt	nt
SMILES	PKD1 kinase inh	Rad51 HR inh	CHOP inhibitor	Wee1 stabilizer	Arbovirus anti	L major viab
O=C1N[C@@H](Cc2cn(S(=O)(=O)c3c(F)c(F)c(F)c(F)c3F)c3ccccc23)C(=O)N[C@H]1Cc1ccccc1	nt	2.4	nt	nt	nt	nt
COc1ccccc1OS(=O)(=O)c1ccc(NC(C)=O)cc1	-2.1	3.3	10.4	-0.9	2.9	7.8
c1ccc(-c2ccccc2OCCOCCN2CCCCC2)cc1	-5.8	7.5	-15.3	1.2	9.8	72.0*
CN(C)c1ccc(NC(=O)CN2C(=O)CC(c3ccccc3)=Nc3ccccc32)cc1	10.1	4.6	91.0*	0.3	2.5	-6.7
Cn1cc(Cl)c(C(=O)Nc2cccc(Cl)c2Cl)n1	-5.9	6.9	75.2*	2.2	-6.9	-7.7
Cc1cc(C)n(-c2cccc3cccnc23)n1	-1.3	7.0	28.6	1.3	0.2	-5.5
O=C(NCCCn1ccnc1)c1nn2c(C(F)(F)F)cc(-c3ccccc3)nc2c1Cl	3.8	15.0	23.5	-2.2	-14.8	29.1
O=c1[nH]n2c(=O)c3c([nH]c2c1N=Nc1cccc(C(F)(F)F)c1)CCCC3	0.8	1.4	28.6	3.0	36.6*	-1.1
COc1ccc(-c2n[nH]c(=S)n2-c2cc(OC)ccc2OC)cc1	nt	-6.1	-1.2	-1.4	nt	nt
O=C(N/N=C/c1cccc(O)c1)c1csc2ccccc12	16.5	-11.3	-4.7	2.8	-4.2	68.9*
Cc1nn(-c2ccccc2)c2sc(C(=O)NNC(=O)COc3cccc4ccccc34)cc12	-15.8	-1.2	92.3*	-0.3	-10.4	-4.8
CC1(C)NC(=O)N(CC(=O)OCC(=O)Nc2cc(S(=O)(=O)N3CCCCCC3)ccc2Cl)C1=O	3.7	3.3	20.1	0.6	2.3	-2.8
CC(=O)Nc1ccc(-c2csc(Nc3ccc(Cl)cn3)n2)cc1	-6.8	-8.2	-8.5	3.1	1.7	58.8*
COc1ccc(-n2nc([N+](=O)[O-])c(=NCc3ccc4c(c3)OCO4)n2O)cc1	0.5	8.7	-30.4	3.8	-10.3	96.6*
CCN(CC)C(=O)Cn1c(=O)c2ccccc2n2c(=S)sc(-c3cccc(C)c3)c12	-1.1	-100.3	8.1	-1.1	-24.3	0.6
Cc1c(Cl)c([N+](=O)[O-])nn1Cc1ccc(C(=O)N/N=C\c2cccc(Br)c2)o1	-5.1	-8.3	13.5	0.8	-16.8	54.9*
CCS(=O)(=O)c1ccc2oc(Nc3ccc(C(C)(C)C)cc3)nc2c1	-6.8	-366.3	71.6*	4.3	7.6	20.7
CCOc1ccsc1C(=O)O	nt	8.0	1.7	-0.2	nt	nt
Cc1ccc(-n2c(NN)nc3ccccc3c2=O)c(C)c1	-15.3	nt	4.3	-2.1	-13.6	21.1
Cc1ccc(OCCCCNC2CCCC(C)C2C)c(C)c1 (stereo unspecified)	1.9	3.6	54.6	0.6	-32.6	89.7*
CC(=O)c1ccc(NC(=O)C(C)N2CCN(C/C=C/c3ccccc3)CC2)cc1 (stereo unspecified)	13.1	9.6	-11.5	-3.3	-0.5	86.2*
CCOC(=O)c1c(NC(=O)C(C)NCc2ccco2)sc2c1CCC(C)C2 (stereo unspecified)	-6.6	-5.2	72.7*	0.4	-16.7	31.0
COc1ccc(-c2csc(NC(=O)C3CCCCN3S(=O)(=O)c3ccccc3)n2)cc1 (stereo unspecified)	-0.7	8.2	27.9	10.0*	-8.4	69.5*
O=C(NCc1ccco1)c1cccn2c(=O)c3cc4ccccc4cc3nc12	2.7	nt	-54.6	0.4	-13.7	14.0
CCN(CC)c1ccc2cc(-c3nc4ccccc4n3C)c(=O)oc2c1	16.2	3.3	nt	-1.0	-27.6	2.6
